Results on 18 molecules are retold here after ChEMBL document CHEMBL1275319, “Synthesis and cytotoxicity evaluation of novel 1,4-disubstituted 1,2,3-triazoles via CuI catalysed 1,3-dipolar cycloaddition” (Eur J Med Chem, 2010).

What is called inhibition is the change of the read-out against control, counted positive when it falls. Higher therefore signals a strong effect. As usually defined, the IC50 is the concentration that gives 50% inhibition. A low value points to higher potency.

A value given as a limit tells only on which side of the number the result lay.

The nature of assay [1]: Inhibition of tubulin polymerization at 3 uM. In short, it runs like this:
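Reaction started by GTP addition and run protected from light at 37 °C. Polymerization followed as fluorescence increase at 360/420 nm excitation/emission. Percent inhibition calculated relative to untreated control.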

The subject of another assay is A549. Description: Antiproliferative activity against human A549 cells after 48 hrs by MTT assay. It is filed as functional, cell-based. The settings on record: A549, 48 h. An outline of the steps:
(§1)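 MTT viability read-out; cells cultured in DMEM and exposed to compound for 48 h. IC50 taken as the concentration giving 50% inhibition of tumour cell proliferation.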

Another assay relates to HT-29. Kind of assay: Antiproliferative activity against human HT-29 cells after 48 hrs by MTT assay. In kind it is functional, cell-based. The settings on record: HT-29, 48 h. An outline of the steps:
as §1
(Tetrazolium dyes change colour on reduction, which living cells bring about.)

Another assay relates to HeLa. Kind of assay: Antiproliferative activity against human HeLa cells after 48 hrs by MTT assay. It is filed as functional, cell-based. An outline of the steps:
as §1

A short description of assay [2]: Inhibition of tubulin polymerization at 30 uM. In short, it runs like this:
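GTP addition starts the reaction, run protected from light at 37 °C. Polymerization followed as fluorescence increase at 360/420 nm excitation/emission; % inhibition calculated against untreated control.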

In assay [1], `COc1cc([C@@H]2c3cc4c(cc3[C@H](O)[C@H]3COC(=O)[C@H]23)OCO4)cc(OC)c1OC` yielded an inhibition of 58.1%.
In the case of `Cc1ccc(-c2cn(CC(=O)c3ccccc3)nn2)cc1`, the results for the IC50 in the assay on A549, in the assay on HT-29 and in the assay on HeLa were 292 µM, 238 µM and > 300 µM, respectively. The inhibition in assay [2] is 2.8%.
With `Cc1ccc(C(=O)Cn2cc(-c3ccccc3)nn2)cc1`, the IC50 with A549, in the assay on HT-29 and in the assay with HeLa was > 300 µM each time.
As to `COc1ccc(-c2cn(CC(=O)c3ccccc3)nn2)cc1`, the IC50 was 187 µM in the assay with A549, > 300 µM in the assay with HT-29 and > 300 µM in the assay with HeLa.
Consider `CCCCCc1ccc(-c2cn(CC(=O)c3ccccc3)nn2)cc1`, for which the half-inhibitory concentration (IC50) in the assay with A549, in the assay on HT-29 and with HeLa was > 300 µM throughout.
Take `O=C(Cn1cc(-c2ccccn2)nn1)c1ccccc1`: the 50% inhibitory concentration (IC50) with A549, in the assay with HT-29 and in the assay with HeLa was > 300 µM throughout.
As to `CCCCCCc1cn(CC(=O)c2ccccc2)nn1`, the IC50 in the assay on A549, in the assay with HT-29 and in the assay on HeLa was > 300 µM throughout.
Turning to `O=C(Cn1cc(CO)nn1)c1ccccc1`, the IC50 in the assay with A549, with HT-29 and in the assay on HeLa was > 300 µM throughout.
For the molecule `CCC(C(=O)c1ccccc1)n1cc(-c2ccccc2)nn1` (configuration not stated), the IC50 in the assay on A549 amounted to 26 µM; in the assay on HT-29, 116 µM; with HeLa it was 155 µM. The inhibition in assay [2] was determined as 19.3%.
For `COc1cc2c(c(OC)c1OC)-c1ccc(OC)c(=O)cc1[C@@H](NC(C)=O)CC2` [COLCHICINE], the 50% inhibitory concentration (IC50) with A549, with HT-29 and in the assay on HeLa was < 1 µM each time. This molecule also showed an inhibition in assay [1] of 53.8%.
Take `Cc1cc(C)c(-c2cn(CC(=O)c3ccccc3)nn2)cc1C`: the figures for the IC50 in the assay with A549, in the assay on HT-29 and in the assay with HeLa were 91 µM, 190 µM and > 300 µM, respectively. Moreover, the inhibition in assay [2] turned out to be 6.6%.
Consider `O=C(Cn1cc(-c2ccccc2)nn1)c1ccc(Br)cc1`, for which the half-inhibitory concentration (IC50) with A549, in the assay on HT-29 and with HeLa was > 300 µM in each case.
Take `COc1ccc2cc(-c3cn(CC(=O)c4ccccc4)nn3)ccc2c1`: the IC50 with A549, in the assay on HT-29 and in the assay with HeLa was > 300 µM in each case.
On to `O=C(Cn1cc(-c2ccccc2)nn1)c1ccccc1`, for which the 50% inhibitory concentration (IC50) with A549, with HT-29 and with HeLa was > 300 µM throughout.
As for `O=C(Cn1cc(-c2ccsc2)nn1)c1ccccc1`, the IC50 with A549 was 260 µM; in the assay with HT-29, > 300 µM; in the assay on HeLa, > 300 µM.
Take `COc1ccc(C(=O)Cn2cc(-c3ccccc3)nn2)cc1`: the IC50 with A549 was > 300 µM; with HT-29 it was 49 µM; with HeLa, > 300 µM. In assay [2], this molecule came in with an inhibition of 14.1%.
Take `O=C(Cn1cc(-c2ccccc2)nn1)c1ccc(Cl)cc1`: the 50% inhibitory concentration (IC50) with A549, in the assay with HT-29 and in the assay with HeLa was > 300 µM in each case.
Consider `CC(C(=O)c1ccccc1)n1cc(-c2ccccc2)nn1` (configuration not stated), for which the IC50 in the assay with A549, with HT-29 and in the assay with HeLa was > 300 µM in each case.
